Active and inactive are the calls of the source. The rule behind the calls is not given here.
Key:
3T3-L1 [1] = test: Adipogenic activity in mouse 3T3L1 cells assessed as increase in triglyceride level at 3 uM after 8 days relative to control; format: functional
Outline: (§1)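 3T3L1 fibroblasts grown in DMEM/10% newborn calf serum, 37 °C, 5% CO2. Two days post-confluence, differentiation induced with 2 μg/mL insulin, 1 μM dexamethasone, 125 μM IBMX in DMEM/10% FBS. Medium was then changed every two days to 10% FBS/DMEM plus 2 μg/mL insulin. Compounds added at induction and kept 8 days. Cells lysed by three freeze/thaw cycles; triglyceride measured by enzymatic kit.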

3T3-L1 [2] = test: Adipogenic activity in mouse 3T3L1 cells assessed as upregulation of GLUT4 protein expression at 3 to 10 uM by […] analysis; format: functional, cell-based
Outline: (§2)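 Differentiating 3T3L1 cells (insulin/dexamethasone/IBMX induction, compounds added at induction) harvested in RIPA buffer with protease inhibitors. Proteins resolved by SDS-PAGE and blotted onto PVDF. Blots probed with primary antibodies to GLUT4 or aP2 and β-actin, then HRP-conjugated secondary antibodies.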

3T3-L1 [3] = test: Adipogenic activity in mouse 3T3L1 cells assessed as increase in triglyceride level at 10 uM after 8 days relative to control; format: functional; outline: as §1
3T3-L1 [4] = test: Adipogenic activity in mouse 3T3L1 cells assessed as upregulation of ap2 protein expression at 3 to 10 uM by […] analysis; format: functional, cell-based; outline: as §2
3T3-L1 [5] = test: Adipogenic activity in mouse 3T3L1 cells assessed as intracellular lipid droplet accumulation at 10 to 30 uM after 8 days by oil red O staining; format: functional, cell-based
Outline: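 3T3L1 fibroblasts, differentiation induced 2 days post-confluence with insulin (2 μg/mL), dexamethasone (1 μM), IBMX (125 μM) in 10% FBS/DMEM, then insulin-supplemented 10% FBS/DMEM changed every 2 days. Compounds present from induction. After 8 days of differentiation, cells stained with Oil Red O and photographed.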

3T3-L1 [6] = test: Adipogenic activity in mouse 3T3L1 cells assessed as upregulation of ap2 gene expression at 3 to 30 uM by RT-PCR analysis; format: functional, cell-based
Outline: (§3)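 In differentiating 3T3L1 cells (insulin/dexamethasone/IBMX induction, compounds added at induction), total RNA extracted with TRIzol, reverse-transcribed, then quantitative PCR run with mouse primers for GLUT4 or aP2, with β-actin as reference gene.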

3T3-L1 [7] = test: Adipogenic activity in mouse 3T3L1 cells assessed as upregulation of GLUT4 gene expression at 3 to 30 uM by RT-PCR analysis; format: functional, cell-based; outline: as §3
3T3-L1 [8] = test: Adipogenic activity in mouse 3T3L1 cells assessed as increase in triglyceride level after 8 days relative to control; format: functional, cell-based; outline: as §1
3T3-L1 [9] = test: Adipogenic activity in mouse 3T3L1 cells assessed as upregulation of ap2 protein expression at 3 to 30 uM by […] analysis; format: functional, cell-based
3T3-L1 [10] = test: Adipogenic activity in mouse 3T3L1 cells assessed as upregulation of GLUT4 protein expression at 3 to 30 uM by […] analysis; format: functional, cell-based; outline: as §2
3T3-L1 [11] = test: Adipogenic activity in mouse 3T3L1 cells assessed as increase in triglyceride level at 30 uM after 8 days relative to control; format: functional; outline: as §1
3T3-L1 [12] = test: Adipogenic activity in mouse 3T3L1 cells assessed as increase in triglyceride level at 1 uM after 8 days relative to control; format: functional; outline: as §1

## COc1c(-c2cc(CC=C(C)C)c(O)c(CC=C(C)C)c2)oc2cc(O)cc(O)c2c1=O
3T3-L1 [1]
  Activity: 169.9%

## COc1c(O)cc2oc(-c3cc(CC=C(C)C)c(O)c(CC=C(C)C)c3)c(OC)c(=O)c2c1O
3T3-L1 [1]
  Activity: 256.2%

## COc1c(O)cc2oc(-c3cc(CC=C(C)C)c(O)c(CCC(C)CO)c3)c(OC)c(=O)c2c1O (stereo not drawn)
3T3-L1 [2]
  Activity: Active
3T3-L1 [3]
  Activity: 289.8%
3T3-L1 [4]
  Activity: Active
3T3-L1 [5]
  Activity: Active
3T3-L1 [1]
  Activity: 233%
3T3-L1 [6]
  Activity: Active
3T3-L1 [7]
  Activity: Active

## COc1c(-c2ccc(O)cc2)oc2cc(O)cc(O)c2c1=O
3T3-L1 [8]
  Activity: inactive

## COc1c(O)cc2oc(-c3ccc(O)cc3)c(OC)c(=O)c2c1O
3T3-L1 [8]
  Activity: inactive

## COc1cc(O)c2c(c1)O[C@H](c1cc(O)cc(O)c1)CC2=O [BLUMEATIN]
3T3-L1 [9]
  Activity: Active
3T3-L1 [3]
  Activity: 161.3%
3T3-L1 [10]
  Activity: Active
3T3-L1 [11]
  Activity: 219.2%
3T3-L1 [5]
  Activity: Active
3T3-L1 [1]
  Activity: 121.2%
3T3-L1 [6]
  Activity: Active
3T3-L1 [7]
  Activity: Active

## C=C(C)C(O)Cc1cc(-c2oc3cc(O)c(OC)c(O)c3c(=O)c2OC)cc(CCC(C)CO)c1O (stereo not drawn) [DODOVISCIN A]
3T3-L1 [2]
  Activity: Active
3T3-L1 [3]
  Activity: 248.3%
3T3-L1 [4]
  Activity: Active
3T3-L1 [5]
  Activity: Active
3T3-L1 [1]
  Activity: 138.5%
3T3-L1 [6]
  Activity: Active
3T3-L1 [7]
  Activity: Active

## C=C(C)C(O)Cc1cc(-c2oc3cc(O)c(OC)c(O)c3c(=O)c2OC)cc(CC=C(C)C)c1O (stereo not drawn) [DODOVISCIN B]
3T3-L1 [1]
  Activity: 328.1%

## COc1c(O)cc2oc(-c3cc(CC=C(C)C)c(O)c(C[C@H](O)C(C)(C)O)c3)c(OC)c(=O)c2c1O [DODOVISCIN D]
3T3-L1 [3]
  Activity: 117.8%
3T3-L1 [11]
  Activity: 198.2%
3T3-L1 [1]
  Activity: 103.2%

## COc1c(-c2cc(CC=C(C)C)c(O)c(C/C=C(\C)CO)c2)oc2cc(O)cc(O)c2c1=O [DODOVISCIN E]
3T3-L1 [1]
  Activity: 280.2%

## COc1c(O)cc2oc(-c3cc(CC=C(C)C)c(O)c(C/C=C(\C)CO)c3)c(OC)c(=O)c2c1O [DODOVISCIN G]
3T3-L1 [1]
  Activity: 355.7%

## COc1c(-c2cc(CC=C(C)C)c(O)c(CCC(C)CO)c2)oc2cc(O)cc(O)c2c1=O (stereo not drawn) [DODOVISCIN H]
3T3-L1 [1]
  Activity: 263.1%

## COc1c(-c2ccc(O)c(CCC(C)CO)c2)oc2cc(O)cc(O)c2c1=O (stereo not drawn) [DODOVISCIN I]
3T3-L1 [1]
  Activity: 189.6%

## CN(CCOc1ccc(CC2SC(=O)NC2=O)cc1)c1ccccn1 (stereo not drawn) [ROSIGLITAZONE]
3T3-L1 [12]
  Activity: 335.6%

## COc1cc(O)c2c(c1)O[C@H](c1ccc(O)cc1)CC2=O [SAKURANETIN]
3T3-L1 [3]
  Activity: 419.9%
3T3-L1 [11]
  Activity: 459.4%
3T3-L1 [1]
  Activity: 278.8%

From ChEMBL document CHEMBL2034925, “Isoprenylated flavonoid and adipogenesis-promoting constituents of Dodonaea viscosa” (2012)
